The structures appear in SMILES notation.

Experiment [1] deals with T1, Tyrosine-protein phosphatase non-receptor type 2 (Homo sapiens, UniProt P17706).
T1 sequence (P17706 whole entry): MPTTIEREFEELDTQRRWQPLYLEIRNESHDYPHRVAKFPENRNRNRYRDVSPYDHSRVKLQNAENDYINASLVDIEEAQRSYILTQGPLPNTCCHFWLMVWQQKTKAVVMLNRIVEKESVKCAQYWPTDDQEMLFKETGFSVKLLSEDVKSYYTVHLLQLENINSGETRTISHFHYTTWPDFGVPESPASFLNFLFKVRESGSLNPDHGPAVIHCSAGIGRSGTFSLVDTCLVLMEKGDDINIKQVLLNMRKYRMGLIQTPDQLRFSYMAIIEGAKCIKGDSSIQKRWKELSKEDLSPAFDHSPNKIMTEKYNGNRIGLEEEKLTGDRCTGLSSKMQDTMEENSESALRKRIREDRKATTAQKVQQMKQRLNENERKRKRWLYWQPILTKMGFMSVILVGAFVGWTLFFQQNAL
Briefly: Inhibition of human PTPN2 expressed in Escherichia coli Rosetta 2 (DE3) using pNPP as substrate after 45 mins by spectrophotometric method.

In experiment [2] the target is T2, Phosphotyrosine protein phosphatase (Mycobacterium tuberculosis, UniProt A0A045ISB3).
T2 sequence (A0A045ISB3 whole entry): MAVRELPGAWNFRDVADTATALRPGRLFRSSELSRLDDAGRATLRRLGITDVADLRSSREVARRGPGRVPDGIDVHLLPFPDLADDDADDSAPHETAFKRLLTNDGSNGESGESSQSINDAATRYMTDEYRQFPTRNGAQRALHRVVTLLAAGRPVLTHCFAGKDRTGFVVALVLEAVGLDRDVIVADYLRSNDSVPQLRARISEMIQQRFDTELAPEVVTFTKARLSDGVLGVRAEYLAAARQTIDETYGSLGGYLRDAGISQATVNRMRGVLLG
Briefly: Inhibition of Mycobacterium tuberculosis His-tagged PtpB expressed in Escherichia coli Rosetta 2 (DE3) using pNPP as substrate after 30 mins by spectrophotometric method.

Experiment [3] in a line: Selectivity ratio of IC50 for inhibition of human HSP60 expressed in Escherichia coli Rosetta 2(DE3)/human HSP10 expressed in Rosetta 2(DE3) pLysS cells to IC50 for inhibition of Escherichia coli GroEL expressed in Escherichia coli DH5alpha/Escherichia coli GroES expressed in Escherichia coli BL21 (DE3). The gist of the method:
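Ratio of IC50s from two analogous chaperonin-mediated refolding assays: human HSP60/10 and E. coli GroEL/ES each refold denatured malate dehydrogenase (dMDH). Refolding is followed through the recovered MDH enzymatic activity in a coupled read-out. IC50s come from dose-response testing. GroEL subunits are at 700 nM in the GroEL/ES assay.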

In experiment [4] the test system is Mycobacterium tuberculosis. Put plainly: Antitubercular activity against Mycobacterium tuberculosis H37Rv after 5 days. The class given is functional, organism-based. Conditions: 120 h.
Experiment [5] deals with Mycobacterium tuberculosis. Put plainly: Antitubercular activity against Mycobacterium tuberculosis H37Rv after 5 days at 200 uM relative to control. The experiment is classed as functional. To be noted: 120 h. The method in brief:
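M. tuberculosis grown in liquid culture with compound at a fixed 200 μM for 5 days. Growth inhibition expressed as percent of control.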

Experiment [6] addresses HSP60/HSP10 (Homo sapiens, UniProt P10809). Put plainly: Inhibition of human HSP60 expressed in Escherichia coli Rosetta 2(DE3)/human HSP10 expressed in Escherichia coli Rosetta 2(DE3) pLysS cells assessed as reduction in HSP60/HSP10-mediated denatured pig heart mitochondrial MDH refolding by measuring MDH enzyme activity using sodium mesoxalate as substrate after 40 to 60 mins by spectrometric analysis.

Experiment [7] deals with E. coli GroEL/ES (Escherichia coli, UniProt P0A6F5). Put plainly: Inhibition of Escherichia coli GroEL expressed in Escherichia coliDH5alpha/Escherichia coli GroES expressed in Escherichia coli BL21 (DE3) assessed as reduction in GroEL/GroES-mediated denatured pig heart mitochondrial MDH refolding by measuring MDH enzyme activity using sodium mesoxalate as substrate after 20 to 40 mins by spectrometric analysis.

Experiment [8] addresses T3, Tyrosine-protein phosphatase non-receptor type 1 (Homo sapiens, UniProt P18031).
T3 sequence (P18031 whole entry): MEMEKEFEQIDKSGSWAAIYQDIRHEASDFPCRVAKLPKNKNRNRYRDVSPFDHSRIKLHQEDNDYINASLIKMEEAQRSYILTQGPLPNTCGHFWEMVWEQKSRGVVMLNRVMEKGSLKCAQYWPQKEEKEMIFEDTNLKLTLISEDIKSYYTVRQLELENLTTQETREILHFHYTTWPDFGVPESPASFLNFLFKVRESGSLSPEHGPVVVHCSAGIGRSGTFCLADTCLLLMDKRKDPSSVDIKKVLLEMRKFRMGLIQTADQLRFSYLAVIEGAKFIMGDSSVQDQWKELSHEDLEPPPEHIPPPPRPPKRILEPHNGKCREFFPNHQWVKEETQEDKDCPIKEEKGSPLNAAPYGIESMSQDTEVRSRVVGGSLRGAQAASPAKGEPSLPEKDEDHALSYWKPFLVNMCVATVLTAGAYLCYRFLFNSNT
Briefly: Inhibition of human PTPN1 expressed in Escherichia coli Rosetta 2 (DE3) using pNPP as substrate after 45 mins by spectrophotometric method.

In experiment [9] the target is T4, Tyrosine-protein phosphatase non-receptor type 5 (Homo sapiens, UniProt P54829).
T4 sequence (P54829 whole entry): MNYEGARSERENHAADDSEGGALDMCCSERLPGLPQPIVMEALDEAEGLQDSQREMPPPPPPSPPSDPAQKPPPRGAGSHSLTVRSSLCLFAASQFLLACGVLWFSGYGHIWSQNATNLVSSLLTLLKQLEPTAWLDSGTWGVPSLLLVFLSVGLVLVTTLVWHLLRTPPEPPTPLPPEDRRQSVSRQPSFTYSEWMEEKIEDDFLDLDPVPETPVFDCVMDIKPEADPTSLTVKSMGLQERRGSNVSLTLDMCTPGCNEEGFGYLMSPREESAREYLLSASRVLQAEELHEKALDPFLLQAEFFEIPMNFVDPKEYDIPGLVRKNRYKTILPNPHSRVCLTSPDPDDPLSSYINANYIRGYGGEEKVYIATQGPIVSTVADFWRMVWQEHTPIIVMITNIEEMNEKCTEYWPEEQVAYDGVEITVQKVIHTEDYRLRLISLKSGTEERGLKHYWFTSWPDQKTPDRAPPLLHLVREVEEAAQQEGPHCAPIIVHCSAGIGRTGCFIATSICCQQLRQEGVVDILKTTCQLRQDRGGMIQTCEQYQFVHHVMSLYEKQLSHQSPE
Briefly: Inhibition of human PTPN5 expressed in Escherichia coli Rosetta 2 (DE3) using pNPP as substrate after 45 mins by spectrophotometric method.

The nature of experiment [10]: Selectivity index, ratio of IC50 for human PTPN1 to IC50 for Mycobacterium tuberculosis PtpB.

HSP60/HSP10, sequence (P10809 whole entry): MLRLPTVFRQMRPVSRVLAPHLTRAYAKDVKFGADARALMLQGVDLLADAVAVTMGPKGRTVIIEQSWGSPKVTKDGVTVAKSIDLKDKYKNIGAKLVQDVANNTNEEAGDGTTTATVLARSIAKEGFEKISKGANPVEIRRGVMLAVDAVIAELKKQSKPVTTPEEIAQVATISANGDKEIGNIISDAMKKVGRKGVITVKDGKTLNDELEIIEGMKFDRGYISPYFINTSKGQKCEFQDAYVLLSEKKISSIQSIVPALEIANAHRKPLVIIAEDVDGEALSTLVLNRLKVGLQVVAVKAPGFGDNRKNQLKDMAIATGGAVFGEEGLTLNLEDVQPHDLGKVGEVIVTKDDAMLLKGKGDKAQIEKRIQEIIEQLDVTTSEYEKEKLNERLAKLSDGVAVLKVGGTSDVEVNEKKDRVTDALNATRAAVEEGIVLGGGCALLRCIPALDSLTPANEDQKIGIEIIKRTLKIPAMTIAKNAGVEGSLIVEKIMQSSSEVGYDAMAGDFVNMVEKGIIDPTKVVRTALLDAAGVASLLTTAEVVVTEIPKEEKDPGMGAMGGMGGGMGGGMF
HSP60/HSP10, sequence (P61604 whole entry, further chain): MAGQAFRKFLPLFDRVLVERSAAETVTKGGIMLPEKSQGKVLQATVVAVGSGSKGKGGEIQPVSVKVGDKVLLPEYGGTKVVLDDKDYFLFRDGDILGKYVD
E. coli GroEL/ES, sequence (P0A6F5 whole entry, looked up): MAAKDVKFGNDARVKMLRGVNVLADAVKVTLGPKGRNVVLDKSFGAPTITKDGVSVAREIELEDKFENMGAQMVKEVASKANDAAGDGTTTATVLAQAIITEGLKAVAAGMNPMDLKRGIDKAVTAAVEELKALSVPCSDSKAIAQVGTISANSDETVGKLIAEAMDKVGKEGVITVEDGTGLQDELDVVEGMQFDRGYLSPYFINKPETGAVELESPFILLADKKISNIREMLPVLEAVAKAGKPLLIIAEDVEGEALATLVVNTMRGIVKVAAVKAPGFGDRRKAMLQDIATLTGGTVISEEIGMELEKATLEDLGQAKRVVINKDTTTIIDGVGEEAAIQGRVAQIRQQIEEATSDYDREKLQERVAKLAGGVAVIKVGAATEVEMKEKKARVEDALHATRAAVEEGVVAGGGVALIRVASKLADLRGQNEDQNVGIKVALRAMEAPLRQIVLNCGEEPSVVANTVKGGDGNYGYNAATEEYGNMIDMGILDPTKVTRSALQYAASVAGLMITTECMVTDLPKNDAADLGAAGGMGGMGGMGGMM

As usually defined, the IC50 is the concentration that inhibits the measured activity by half. What is called EC50 is the concentration giving half of the maximal effect. A word on the inhibition: it is the share of the control response that was lost under treatment. As to `NCc1ccc(S(=O)(=O)Nc2ccc3oc(-c4ccc(NS(=O)(=O)c5ccc(Cl)s5)cc4)nc3c2)cc1`, the IC50 came out at 61 µM in [1]; 4.4 µM in experiment [2]; 37 µM in experiment [6]; 4.6 µM in experiment [7]; 42 µM in experiment [8]; 62 µM in experiment [9]. Further, the Ratio IC50 in experiment [3] stood at 8; in experiment [10] it was 9.5. Also, the EC50 in [4] was 59 µM. In addition, in experiment [5], the inhibition at 200 µM came out at 91%.

With `O=S(=O)(Nc1ccc2oc(-c3ccc(NS(=O)(=O)c4cccc5nonc45)cc3)nc2c1)c1ccc(Cl)s1`, the concentration for half-maximal inhibition (IC50) in [1] worked out at 28 µM; in experiment [2] it was 5.9 µM; in experiment [6] it was 13 µM; in [7], 9.3 µM; in experiment [8], 15 µM; in [9], 24 µM. Further, the results for the Ratio IC50 in experiment [3] and in experiment [10] were 1.4 and 2.5, respectively. The compound also gave an EC50 in [4] of 58 µM. In [5], this compound displayed an inhibition at 200 µM of 46%.

With `O=S(=O)(Nc1ccc(-c2nc3cc(NS(=O)(=O)c4ccc(F)cc4)ccc3o2)cc1)c1ccc(F)cc1`, the IC50 was 28 µM in experiment [1]; 18 µM in [2]; 67 µM in [6]; 3.3 µM in experiment [7]; 27 µM in experiment [8]; 23 µM in experiment [9]. Further, the results for the Ratio IC50 in experiment [3] and in experiment [10] were 20 and 1.3, respectively. Also, the response in experiment [4] was half-maximal at 66 µM (EC50). The compound further had an inhibition at 200 µM in experiment [5] of 48%.

Consider `O=S(=O)(Nc1ccc(-c2nc3cc(NS(=O)(=O)c4ccccc4F)ccc3o2)cc1)c1ccccc1F`, for which the IC50 is 31 µM in experiment [1]; 16 µM in experiment [2]; 57 µM in [6]; 20 µM in experiment [7]; 36 µM in experiment [8]; 26 µM in [9]. Further, the Ratio IC50 in experiment [3] stood at 2.9; in [10], 1.6. In experiment [4], this compound showed an EC50 of 45 µM. Besides, testing at 200 µM in [5] gave an inhibition of 54%.

On to `O=S(=O)(Nc1ccc(-c2nc3cc(NS(=O)(=O)c4cccc(O)c4)ccc3o2)cc1)c1cccc(O)c1`, for which the IC50 in [1] turned out to be 84 µM; in experiment [2], 1.5 µM; in experiment [6], 17 µM; in experiment [7], 0.97 µM; in experiment [8] it was 38 µM; in [9], 47 µM. Besides, the Ratio IC50 in experiment [3] was 18; in [10] it was 25. Also, a half-maximal response in experiment [4] (EC50) required 84 µM. This compound had an inhibition at 200 µM in experiment [5] of 80%.

As to `O=S(=O)(Nc1ccc(-c2nc3cc(NS(=O)(=O)c4ccccc4)ccc3o2)cc1)c1ccccc1`, the IC50 in experiment [1] was 29 to 31 µM; in experiment [2], 18 µM; in experiment [6], 80 µM; in experiment [7], 4 µM; in [8] it was 24 µM; in experiment [9], 23 µM. Further, the Ratio IC50 in experiment [3] worked out at 20; in experiment [10], 1.3. Further, the midpoint of the response in [4], the EC50, lay at 28 µM. In experiment [5], the inhibition at 200 µM came to 76%.

Consider `O=S(=O)(Nc1ccc(-c2nc3cc(NS(=O)(=O)c4ccc(O)cc4)ccc3o2)cc1)c1ccc(O)cc1`, for which the IC50 in [1] amounted to 75 µM; in experiment [2], 12 µM; in experiment [6] it was 14 µM; in experiment [7] it was 0.23 µM; in experiment [8], 27 µM; in experiment [9], 35 µM. In addition, the results for the Ratio IC50 in [3] and in experiment [10] were 61 and 2.3, respectively. Also, the response in experiment [4] was half-maximal at 94 µM (EC50). The same compound gave an inhibition at 200 µM in experiment [5] of 66%.

With `O=S(=O)(Nc1ccc(-c2nc3cc(NS(=O)(=O)c4ccccc4O)ccc3o2)cc1)c1ccccc1O`, the IC50 in experiment [1] stood at 39 µM; in experiment [2] it was 2.3 µM; in experiment [6], 18 µM; in [7] it was 7.7 µM; in experiment [8], 23 µM; in experiment [9], 25 µM. In addition, the results for the Ratio IC50 in experiment [3] and in experiment [10] were 2.3 and 10, respectively. Moreover, in [4], the EC50 was found to be 63 µM. For the same compound, in experiment [5], at 200 µM the inhibition was 79%.

As to `O=S(=O)(Nc1ccc2oc(-c3ccc(NS(=O)(=O)c4ccc(Cl)s4)cc3)nc2c1)c1cccs1`, the IC50 in experiment [1] was 31 µM; in [2], 5.1 µM; in experiment [6], 9.1 µM; in [7], 4 µM; in experiment [8], 13 µM; in experiment [9] it was 23 µM. Besides, the Ratio IC50 in [3] came out at 2.3; in experiment [10], 2.5. For the same compound, it took 36 µM to reach a half-maximal effect in [4] (EC50). Moreover, in experiment [5], at 200 µM the inhibition was 52%.

For the compound `O=S(=O)(Nc1ccc2oc(-c3ccc(NS(=O)(=O)c4ccc(Cl)s4)cc3)nc2c1)c1ccccc1`, the IC50 in experiment [1] is 28 µM; in experiment [2] it was 8.8 µM; in experiment [6], 9 µM; in [7], 5.6 µM; in experiment [8], 14 µM; in experiment [9] it was 24 µM. Further, the Ratio IC50 in [3] and in [10] was 1.6 throughout. For the same compound, the EC50 in experiment [4] was determined as 40 µM. In experiment [5], this compound gave an inhibition at 200 µM of 72%.

As for `CS(=O)(=O)Nc1ccc(-c2nc3cc(NS(=O)(=O)c4ccc(Cl)s4)ccc3o2)cc1`, the IC50 was 95 µM in [1]; 37 µM in experiment [2]; 43 µM in experiment [6]; 14 µM in experiment [7]; 52 µM in [8]; 52 µM in experiment [9]. Also, the Ratio IC50 in experiment [3] turned out to be 3.1; in experiment [10], 1.4. Moreover, the response in experiment [4] was half-maximal at 66 µM (EC50). This compound also came in with an inhibition at 200 µM in [5] of 74%.

For the compound `NCc1ccc(S(=O)(=O)Nc2ccc(-c3nc4cc(NS(=O)(=O)c5ccc(Cl)s5)ccc4o3)cc2)cc1`, the IC50 in experiment [1] came to 91 µM; in [2], 9.1 µM; in experiment [6], 48 µM; in experiment [8] it was 56 µM; in experiment [9] it was 75 µM. Also, the Ratio IC50 in [3] turned out to be 37; in [10] it was 6.2. For the same compound, the EC50 in experiment [4] stood at 26 µM. Moreover, the inhibition at 200 µM in [5] stood at 94%.

Source of the values: ChEMBL document CHEMBL4387722.
